Assay results published in PubChem BioAssay AID588417 (The Scripps Research Institute Molecular Screening Center, 2011).
Active and inactive are the calls of the source.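 The calls were made as follows: active = IC50 at or below 1 µM; inactive = IC50 above 1 µM.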

Target: Protein-arginine deiminase type-4 (Homo sapiens) (UniProt Q9UM07)
Assay: human PAD4 inhibitor potency, late-stage follow-up, biochemical, colorimetric substrate assay, assay provider data, 0-15 µM (AID 588417)
Conditions: recombinant PAD4, BAEE substrate, citrulline colorimetric absorbance
Procedure, shortened: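 Measured by – absorbance at 540 nm after diacetyl monoxime/thiosemicarbazide color development · Assay system – recombinant PAD4 protein · Amount – 0.2 µM PAD4 · Probe or stimulus – 10 mM BAEE · Read-out – IC50 from fractional PAD4 activity, citrulline quantified via standard curve · Times – 15 min pretreatment plus 15 min reaction, 37 °C · Replicates – duplicate measurements at each compound concentration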

Protein-arginine deiminase type-4 (Homo sapiens), sequence (Q9UM07 whole entry, looked up): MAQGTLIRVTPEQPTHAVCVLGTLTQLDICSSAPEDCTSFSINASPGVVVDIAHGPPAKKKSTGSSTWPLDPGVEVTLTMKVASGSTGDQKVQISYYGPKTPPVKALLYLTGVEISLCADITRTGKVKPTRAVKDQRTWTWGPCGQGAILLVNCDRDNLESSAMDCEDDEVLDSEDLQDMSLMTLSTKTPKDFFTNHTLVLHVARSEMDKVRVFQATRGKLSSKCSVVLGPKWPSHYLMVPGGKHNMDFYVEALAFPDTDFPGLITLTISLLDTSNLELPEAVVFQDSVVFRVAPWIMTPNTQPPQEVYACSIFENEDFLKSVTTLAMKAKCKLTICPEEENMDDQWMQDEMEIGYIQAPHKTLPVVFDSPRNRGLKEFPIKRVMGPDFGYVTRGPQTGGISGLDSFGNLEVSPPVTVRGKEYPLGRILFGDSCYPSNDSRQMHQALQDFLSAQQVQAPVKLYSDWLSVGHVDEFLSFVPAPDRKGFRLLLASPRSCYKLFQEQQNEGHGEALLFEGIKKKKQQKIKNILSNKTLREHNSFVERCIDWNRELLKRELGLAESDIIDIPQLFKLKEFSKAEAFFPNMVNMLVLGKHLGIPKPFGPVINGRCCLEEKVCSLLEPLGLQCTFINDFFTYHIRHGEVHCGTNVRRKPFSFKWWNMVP

IC50: inactive
Structure (SMILES): COC1=C(Br)C(=O)c2nc(-c3ccccn3)ccc2C1=O
